In one test the target is T1, Threonine--tRNA ligase (Yersinia pestis, UniProt Q8ZDW5).
T1 sequence (Q8ZDW5 whole entry): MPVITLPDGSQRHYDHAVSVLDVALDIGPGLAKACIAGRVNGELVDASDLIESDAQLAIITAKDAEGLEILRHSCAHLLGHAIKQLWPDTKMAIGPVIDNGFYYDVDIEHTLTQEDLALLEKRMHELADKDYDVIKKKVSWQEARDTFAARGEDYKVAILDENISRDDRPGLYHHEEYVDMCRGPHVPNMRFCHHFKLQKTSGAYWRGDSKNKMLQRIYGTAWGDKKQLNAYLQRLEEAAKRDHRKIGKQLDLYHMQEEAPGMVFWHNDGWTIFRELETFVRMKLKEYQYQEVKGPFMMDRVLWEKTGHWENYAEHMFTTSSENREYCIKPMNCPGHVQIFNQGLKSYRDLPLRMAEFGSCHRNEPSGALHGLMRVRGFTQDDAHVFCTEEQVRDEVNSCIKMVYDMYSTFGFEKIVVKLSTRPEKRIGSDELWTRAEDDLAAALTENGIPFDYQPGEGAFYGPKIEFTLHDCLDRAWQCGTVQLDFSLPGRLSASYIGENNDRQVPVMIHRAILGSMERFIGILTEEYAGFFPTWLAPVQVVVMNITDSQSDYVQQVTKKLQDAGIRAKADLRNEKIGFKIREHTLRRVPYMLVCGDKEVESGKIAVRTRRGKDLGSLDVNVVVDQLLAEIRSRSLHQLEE
Nature of the test: Binding affinity to Yersinia pestis ThrRS by coupled spectrophotometry. In a few lines:
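Coupled spectrophotometric (MESG) readout of pyrophosphate release during adenylation; L-serine 200 mM as surrogate substrate, 4 mM ATP, 5 nM enzyme, Tris pH 7.6, MgCl₂, KCl, DTT, 2% DMSO. Inhibitor 16-point 2-fold series, 50 μM–1.5 nM, normalised to no-inhibitor and no-enzyme controls. IC50 from 4-parameter fit; Ki by bisubstrate Cheng–Prusoff.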

Test [1] is described as follows: Binding affinity to Escherichia coli ThrRS by coupled spectrophotometry. In a few lines:
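Coupled spectrophotometric assay following pyrophosphate released during ATP-dependent adenylation, read out through MESG with inorganic pyrophosphatase and purine nucleoside phosphorylase. Buffer was 60 mM Tris pH 7.6, 10 mM MgCl₂, 20 mM KCl, 0.5 mM DTT, 2% DMSO, with 4 mM ATP, 200 mM L-serine as surrogate substrate and 5 nM enzyme.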

The test system of test [2] is Escherichia coli. Nature of the test: Antimicrobial activity against wild type Escherichia coli ATCC 25922 measured after overnight incubation by alamarBlue assay. It is filed as functional. The essentials: (§1)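 Broth microdilution per CLSI; DMSO stocks at 6.4 mg/mL, serially diluted and added 1:50 to inoculated medium for final 0.063–128 μg/mL. Inoculum about 5 × 10⁵ CFU/mL, checked by plating. Overnight at 37 °C; H. influenzae grown in Haemophilus test medium broth with 5% CO₂. alamarBlue added for 1 h; MIC read as the lowest concentration with no visible color change.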

The subject of test [3] is Escherichia coli. Nature of the test: Antimicrobial activity against Escherichia coli BAS849 expressing Imp Thr332-Tyr354 deletion mutant measured after overnight incubation by alamarBlue assay. Format: functional.
Test [4] is described as follows: Binding affinity to Burkholderia thailandensis ThrRS by coupled spectrophotometry.
Test [5] relates to Escherichia coli. Briefly: Antimicrobial activity against Escherichia coli BW25113 expressing TolC Leu13-Ala480 deletion mutant measured after overnight incubation by alamarBlue assay. It is filed as functional. Background: The colour change of resazurin is a common sign of viable cells or microbes.
The subject of a further test is Haemophilus influenzae. Briefly: Antimicrobial activity against wild type Haemophilus influenzae ATCC 31517 measured after overnight incubation by alamarBlue assay. Format: functional. The essentials:
as §1

Test [6] has as its system Burkholderia thailandensis. Briefly: Antimicrobial activity against isogenic amrAB-oprA/bpeAB-oprB double knockout Burkholderia thailandensis E264 measured after overnight incubation by alamarBlue assay. Format: functional.
The subject of test [7] is Burkholderia thailandensis. Briefly: Antimicrobial activity against wild type Burkholderia thailandensis E264 measured after overnight incubation by alamarBlue assay. It is filed as functional.
The target of test [8] is T2, Threonine--tRNA ligase 1, cytoplasmic (Homo sapiens, UniProt P26639).
T2 sequence (P26639 whole entry): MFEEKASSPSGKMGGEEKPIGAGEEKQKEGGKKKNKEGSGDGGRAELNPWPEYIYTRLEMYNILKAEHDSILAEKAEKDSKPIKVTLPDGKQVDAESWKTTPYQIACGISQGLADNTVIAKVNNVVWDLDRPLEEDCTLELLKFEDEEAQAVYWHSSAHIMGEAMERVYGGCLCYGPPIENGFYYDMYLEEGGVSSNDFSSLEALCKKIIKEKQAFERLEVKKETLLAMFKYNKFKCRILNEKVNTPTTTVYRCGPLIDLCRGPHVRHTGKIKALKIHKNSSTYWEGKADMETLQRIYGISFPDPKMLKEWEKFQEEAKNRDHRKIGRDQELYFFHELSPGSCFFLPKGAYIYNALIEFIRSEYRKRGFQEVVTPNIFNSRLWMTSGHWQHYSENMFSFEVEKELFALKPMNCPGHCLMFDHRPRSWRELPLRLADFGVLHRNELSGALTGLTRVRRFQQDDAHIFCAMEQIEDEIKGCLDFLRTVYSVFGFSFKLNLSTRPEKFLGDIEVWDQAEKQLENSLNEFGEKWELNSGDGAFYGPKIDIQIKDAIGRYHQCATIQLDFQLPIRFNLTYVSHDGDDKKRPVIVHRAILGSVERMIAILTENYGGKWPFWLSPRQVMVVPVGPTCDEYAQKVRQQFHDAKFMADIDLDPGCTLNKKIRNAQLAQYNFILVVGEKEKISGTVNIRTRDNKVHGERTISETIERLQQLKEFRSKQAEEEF
Nature of the test: Binding affinity to human cytoplasmic ThrRS by coupled spectrophotometry.

Molecules are shown by their SMILES. Converted amounts (≈) assume the structure as drawn.

The values below come from ChEMBL document CHEMBL2311457, “Identification of bacteria-selective threonyl-tRNA synthetase substrate inhibitors by structure-based design” (J Med Chem, 2013).

A word on the Ki: it is a dissociation constant, usually derived from enzyme kinetics or from competition with a known ligand. The low end stands for a stronger hold on the target, the high end for a looser hold on the target.

As for `C[C@@H](N)[C@H](N)C(=O)NS(=O)(=O)/C=C/c1cccc(-c2cc(N)ncn2)c1`, the Ki (at Threonine--tRNA ligase; in test [1]) was more than 50000 nM in each case.
As for `C[C@@H](O)[C@H](N)C(=O)NS(=O)(=O)OC[C@@H]1O[C@H](n2cnc3c(N)ncnc32)[C@@H](O)[C@H]1O`, the MIC was more than 128 µg/mL in the test with Escherichia coli [2]; more than 128 µg/mL against Escherichia coli [3]; more than 128 µg/mL in the test with Escherichia coli [5]; more than 128 µg/mL against Haemophilus influenzae; 64 µg/mL (≈ 143 µM) in test [6]; more than 128 µg/mL in test [7]. Also, the figures for the Ki (on Threonine--tRNA ligase; in test [4]; in test [1]) were 9.8 nM, 2.8 nM and 13.1 nM, respectively.
Regarding `C[C@@H](O)[C@H](N)C(=O)NS(=O)(=O)c1cccc(-c2ccc3c(N)ncnc3c2)c1`, the MIC against Escherichia coli [2] is more than 128 µg/mL; against Escherichia coli [3], more than 128 µg/mL; against Escherichia coli [5], 64 µg/mL (≈ 159 µM); with Haemophilus influenzae it was 16 µg/mL (≈ 39.9 µM); in [6], 8 µg/mL (≈ 19.9 µM); in test [7], more than 128 µg/mL. Moreover, the inhibition constant (Ki) came out at 2.2 nM at Threonine--tRNA ligase, 0.9 nM in test [4] and 2.9 nM in test [1].
In the case of `C[C@@H](O)[C@H](N)C(=O)NS(=O)(=O)c1cccc(-c2ccc3c(N)nc(N)nc3c2)c1`, the MIC is more than 128 µg/mL with Escherichia coli [2]; more than 128 µg/mL with Escherichia coli [3]; 64 µg/mL (≈ 154 µM) against Escherichia coli [5]; 32 µg/mL (≈ 76.8 µM) in the test on Haemophilus influenzae; 4 µg/mL (≈ 9.6 µM) in [6]; more than 128 µg/mL in [7]. In addition, the Ki was found to be 8.2 nM on Threonine--tRNA ligase, 2.9 nM in test [4] and 10.7 nM in test [1].
Turning to `C[C@@H](O)[C@H](N)C(=O)NS(=O)(=O)c1cccc(-c2ccc3c(N)nc(Cl)nc3c2)c1`, the MIC in the test with Escherichia coli [2] is more than 128 µg/mL; with Escherichia coli [3], 128 µg/mL (≈ 294 µM); against Escherichia coli [5] it was 16 µg/mL (≈ 36.7 µM); in the test on Haemophilus influenzae it was 8 µg/mL (≈ 18.4 µM); in test [6] it was 32 µg/mL (≈ 73.4 µM); in test [7], more than 128 µg/mL. For the same compound, the Ki on Threonine--tRNA ligase was 0.7 nM; in test [4], 0.3 nM; in test [1], 0.8 nM.
Turning to `Cc1nc(N)c2ccc(-c3cccc(S(=O)(=O)NC(=O)[C@@H](N)[C@@H](C)O)c3)cc2n1`, the Ki on Threonine--tRNA ligase was 9.3 nM; in test [4] it was 12.2 nM; in [1], 17.2 nM.
As to `C[C@@H](O)[C@H](N)C(=O)NS(=O)(=O)c1cccc(-c2ccc3c(N)nc(Cl)cc3c2)c1`, the inhibition constant Ki stood at 25 nM at Threonine--tRNA ligase, 23 nM in test [4] and 20 nM in test [1].
Consider `C[C@@H](O)[C@H](N)C(=O)NS(=O)(=O)c1cccc(-c2ccc3c(N)nccc3c2)c1`, for which the Ki was determined as 115 nM at Threonine--tRNA ligase, 89 nM in test [4] and 90 nM in test [1].
For the compound `C[C@@H](O)[C@H](N)C(=O)NS(=O)(=O)c1ccc2ccc(-c3cc(N)ncn3)cc2c1`, the MIC against Escherichia coli [2] was more than 128 µg/mL; against Escherichia coli [3], more than 128 µg/mL; against Escherichia coli [5], 64 µg/mL (≈ 159 µM); against Haemophilus influenzae it was 4 µg/mL (≈ 9.96 µM); in test [6] it was 4 µg/mL (≈ 9.96 µM); in test [7] it was more than 128 µg/mL. Further, the Ki is 2 nM at Threonine--tRNA ligase, 0.7 nM in test [4] and 2.7 nM in [1].
For `C[C@@H](O)[C@H](N)C(=O)NS(=O)(=O)/C=C/c1cccc(-c2cc(N)ncn2)c1`, the MIC in the test with Escherichia coli [2] is more than 128 µg/mL; with Escherichia coli [3], more than 128 µg/mL; with Escherichia coli [5] it was 64 µg/mL (≈ 170 µM); against Haemophilus influenzae, 8 µg/mL (≈ 21.2 µM); in [6], 32 µg/mL (≈ 84.8 µM); in [7], more than 128 µg/mL. The Ki at Threonine--tRNA ligase was determined as 1.8 nM; in [4] it was 1.1 nM; in test [1], 2.7 nM.
As to `C[C@@H](O)[C@H](N)C(=O)NS(=O)(=O)c1ccc2ccc(-c3ncnc4[nH]ccc34)cc2c1`, the MIC against Escherichia coli [2] is more than 128 µg/mL; in the test on Escherichia coli [3], more than 128 µg/mL; against Escherichia coli [5], 16 µg/mL (≈ 37.6 µM); against Haemophilus influenzae, 16 µg/mL (≈ 37.6 µM); in test [6] it was 32 µg/mL (≈ 75.2 µM); in test [7], more than 128 µg/mL. The Ki on Threonine--tRNA ligase was 1.8 nM; in test [4] it was 0.6 nM; in test [1], 2.4 nM.
In the case of `C[C@@H](O)[C@H](N)C(=O)NS(=O)(=O)N1CCc2ccc(-c3ncnc4[nH]ccc34)cc2C1`, the figures for the Ki (at Threonine--tRNA ligase; in test [4]; in test [1]) were 5.7 nM, 4 nM and 9.5 nM, respectively.
Taken in the same sequence, the figures for `C[C@@H](O)[C@H](N)C(=O)NS(=O)(=O)c1cccc(-c2ccc3c(c2)CNC3=O)c1` were 3.9 nM, 7.4 nM and 7.7 nM.
On the same counts, the results for `C[C@@H](O)[C@H](N)C(=O)NS(=O)(=O)c1cccc(-c2ccc3[nH]nc(Cl)c3c2)c1` are 39 nM, 77 nM and 52 nM.
As to `C[C@@H](O)[C@H](N)C(=O)NS(=O)(=O)c1ccc(Oc2ccccc2)cc1`, the results for the Ki (on Threonine--tRNA ligase; in test [4]; in test [1]) were 33100 nM, 193000 nM and 36500 nM, respectively.
Consider `Cc1n[nH]c2ccc(-c3cccc(S(=O)(=O)NC(=O)[C@@H](N)[C@@H](C)O)c3)cc12`, for which the Ki was 83 nM at Threonine--tRNA ligase, 143 nM in test [4] and 127 nM in test [1].
Take `C[C@@H](O)[C@H](N)C(=O)NS(=O)(=O)c1cccc(-c2ccc3[nH]ncc3c2)c1`: the Ki on Threonine--tRNA ligase is 132 nM; in [4], 164 nM; in [1], 182 nM; in test [8], more than 50000 nM.
In the case of `C[C@@H](O)[C@H](N)C(=O)NCc1cccc(-c2ccc3c(N)nc(Cl)nc3c2)c1`, the Ki on Threonine--tRNA ligase amounted to 436 nM; in test [4] it was 140 nM; in [1], 329 nM.
Taken in the same sequence, the figures for `C[C@@H](O)[C@H](N)C(=O)NNc1cccc(-c2ccc3c(N)nc(Cl)nc3c2)c1` were 70 nM, 34 nM and 136 nM.
With `C[C@@H](O)[C@H](N)CNS(=O)(=O)c1cccc(-c2ccc3c(N)nc(Cl)nc3c2)c1`, the Ki (at Threonine--tRNA ligase; in test [1]; in test [8]) was more than 50000 nM throughout.
On to `C[C@@H](O)[C@H](N)C(=O)N(C)S(=O)(=O)c1cccc(-c2ccc3c(c2)CNC3=O)c1`, for which the Ki (at Threonine--tRNA ligase; in [1]; in test [8]) was more than 50000 nM each time.
For the compound `CC[C@@H](O)[C@H](N)C(=O)NS(=O)(=O)/C=C/c1cccc(-c2cc(N)ncn2)c1`, the Ki at Threonine--tRNA ligase was found to be 2.7 nM; in test [4], 14.1 nM; in [1] it was 4.3 nM.
On the same counts, the results for `CC(C)[C@@H](O)[C@H](N)C(=O)NS(=O)(=O)/C=C/c1cccc(-c2cc(N)ncn2)c1` are 22.5 nM, 588 nM and 32.4 nM.
On to `C[C@@H](O)[C@H](O)C(=O)NS(=O)(=O)/C=C/c1cccc(-c2cc(N)ncn2)c1`, for which the Ki (at Threonine--tRNA ligase; in test [1]; in test [8]) was more than 50000 nM throughout.
